Columns and labels:
Cholinesterase = Cholinesterase (Mus musculus, UniProt Q03311); experiment: Inhibition of mouse serum BChE after 1 hr by modified Ellman's colorimetric method
How it was run: (§1)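 Enzyme source was a mouse serum extract. Inhibitor was preincubated with enzyme for 1 h at 37 °C, then butyrylthiocholine was added together with DTNB. Absorbance at 415 nm was read at 2 min intervals. Activity was taken as percent of the DMSO solvent control. Seven concentrations were tested, and IC50 came from nonlinear regression of a sigmoidal dose-response curve.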

Acetylcholinesterase = target: T1, Acetylcholinesterase (Mus musculus, UniProt P21836); experiment: Inhibition of mouse brain AChE after 1 hr by modified Ellman's colorimetric method
T1 sequence (P21836 whole entry): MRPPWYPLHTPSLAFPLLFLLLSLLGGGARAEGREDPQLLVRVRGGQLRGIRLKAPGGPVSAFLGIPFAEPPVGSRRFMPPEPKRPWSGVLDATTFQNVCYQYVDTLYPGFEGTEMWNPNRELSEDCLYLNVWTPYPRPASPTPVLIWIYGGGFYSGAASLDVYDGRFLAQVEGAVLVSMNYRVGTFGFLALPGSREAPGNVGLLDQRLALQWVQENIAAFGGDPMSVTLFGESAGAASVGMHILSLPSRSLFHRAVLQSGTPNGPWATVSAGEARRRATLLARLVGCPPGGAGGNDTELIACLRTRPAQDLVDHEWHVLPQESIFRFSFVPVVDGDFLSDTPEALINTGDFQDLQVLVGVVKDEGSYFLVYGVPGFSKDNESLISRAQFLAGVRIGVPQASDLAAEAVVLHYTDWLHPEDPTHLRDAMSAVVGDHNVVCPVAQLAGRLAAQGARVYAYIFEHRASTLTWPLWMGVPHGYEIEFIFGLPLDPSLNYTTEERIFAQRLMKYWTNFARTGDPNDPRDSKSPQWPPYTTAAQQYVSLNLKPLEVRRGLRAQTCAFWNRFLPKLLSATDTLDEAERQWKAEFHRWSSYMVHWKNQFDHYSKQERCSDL
How it was run: as §1, with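 “brain” for “serum”, “acetylthiocholine” for “butyrylthiocholine”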

Sequence of Cholinesterase (Q03311 whole entry): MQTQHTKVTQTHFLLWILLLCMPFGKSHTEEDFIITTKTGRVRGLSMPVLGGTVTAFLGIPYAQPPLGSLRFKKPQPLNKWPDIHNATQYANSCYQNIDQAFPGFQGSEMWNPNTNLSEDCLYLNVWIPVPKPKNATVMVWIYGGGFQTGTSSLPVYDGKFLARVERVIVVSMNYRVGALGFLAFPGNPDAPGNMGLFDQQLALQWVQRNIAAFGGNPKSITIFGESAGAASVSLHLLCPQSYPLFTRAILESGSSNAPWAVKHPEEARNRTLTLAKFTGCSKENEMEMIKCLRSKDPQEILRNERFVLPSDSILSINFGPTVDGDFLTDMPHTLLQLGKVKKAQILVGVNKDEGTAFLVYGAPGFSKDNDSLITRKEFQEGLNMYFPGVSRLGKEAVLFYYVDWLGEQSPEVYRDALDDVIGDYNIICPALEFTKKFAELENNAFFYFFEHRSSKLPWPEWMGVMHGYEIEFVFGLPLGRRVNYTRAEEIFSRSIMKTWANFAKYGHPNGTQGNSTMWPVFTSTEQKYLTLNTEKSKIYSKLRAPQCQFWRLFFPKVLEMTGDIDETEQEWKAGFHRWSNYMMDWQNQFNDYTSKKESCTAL

Row | Structure (SMILES) | IC50 (Cholinesterase) [µM] | IC50 (Acetylcholinesterase) [µM]
1 | CC(C)c1ccc(NC(=O)Oc2ccc3c(c2)[C@]2(C)CCN(CC(c4ccccc4)c4ccccc4)[C@@H]2N3C)cc1 | 10 | > 100
2 | CC(C)c1ccc(NC(=O)Oc2ccc3c(c2)[C@]2(C)CCN(C(Cc4ccccc4)c4ccccc4)[C@@H]2N3C)cc1 (stereo not given in full) | 15 | > 100
3 | CC(C)c1ccc(NC(=O)Oc2ccc3c(c2)[C@]2(C)CCN(CCc4ccc(Cl)cc4)[C@@H]2N3C)cc1 | 0.5 | > 100
4 | CC(C)c1ccc(CCN2CC[C@@]3(C)c4cc(OC(=O)Nc5ccc(C(C)C)cc5)ccc4N(C)[C@@H]23)cc1 | 3.3 | > 100
5 | CC(C)c1ccc(NC(=O)Oc2ccc3c(c2)[C@]2(C)CCN(CCc4ccc(Cl)cc4Cl)[C@@H]2N3C)cc1 | 2.6 | > 100
6 | Cc1ccc(CCN2CC[C@@]3(C)c4cc(OC(=O)Nc5ccc(C(C)C)cc5)ccc4N(C)[C@@H]23)c(C)c1 | 1.1 | > 100
7 | CC(C)c1ccc(NC(=O)Oc2ccc3c(c2)[C@]2(C)CCN(CC(C)c4ccccc4)[C@@H]2N3C)cc1 (stereo not given in full) | 0.72 | > 100
8 | CC(C)c1ccc(NC(=O)Oc2ccc3c(c2)[C@]2(C)CCN(CCc4ccccn4)[C@@H]2N3C)cc1 | 0.16 | 4.2
9 | CC(C)c1ccc(NC(=O)Oc2ccc3c(c2)[C@]2(C)CCN(CCN4CCCCC4)[C@@H]2N3C)cc1 | 0.17 | 3.5
10 | CC(C)c1ccc(NC(=O)Oc2ccc3c(c2)[C@]2(C)CCN(CCc4cccnc4)[C@@H]2N3C)cc1 | 0.18 | > 100
11 | CC(C)c1ccc(NC(=O)Oc2ccc3c(c2)[C@]2(C)CCN(CCc4ccncc4)[C@@H]2N3C)cc1 | 0.17 | 23
12 | CC(C)c1ccc(NC(=O)Oc2ccc3c(c2)[C@]2(C)CCN(CCCCc4ccccc4)[C@@H]2N3C)cc1 | 0.55 | > 100
13 | Cc1ccc(CCN2CC[C@@]3(C)c4cc(OC(=O)Nc5ccc(C(C)C)cc5)ccc4N(C)[C@@H]23)cc1 | 0.73 | > 100
14 | CC(C)c1ccc(NC(=O)Oc2ccc3c(c2)[C@]2(C)CCN(CCCc4ccccc4)[C@@H]2N3C)cc1 | 0.51 | > 100
15 | CC(C)c1ccc(NC(=O)Oc2ccc3c(c2)[C@]2(C)CCN(CCc4ccc(F)cc4)[C@@H]2N3C)cc1 | 0.5 | > 100
16 | CC(C)c1ccc(NC(=O)Oc2ccc3c(c2)[C@]2(C)CCN(Cc4ccccc4)[C@@H]2N3C)cc1 | 0.51 | > 100
17 | CC(C)c1ccc(NC(=O)Oc2ccc3c(c2)[C@]2(C)CCN(C)[C@@H]2N3C)cc1 [4-ISOPROPYLPHENSERINE] | 0.24 | 8.4
18 | CC(C)c1ccc(NC(=O)Oc2ccc3c(c2)[C@]2(C)CCN(CCc4ccccc4)[C@@H]2N3C)cc1 [PHENETHYLCYMSERINE] | – | > 100
